Consider 33 molecules from ChEMBL document CHEMBL3797137, “New ligands of the ghrelin receptor based on the 1,2,4-triazole scaffold by introduction of a second chiral center” (Bioorg Med Chem Lett, 2016).

Assay [1] deals with T1, Growth hormone secretagogue receptor type 1 (Homo sapiens, UniProt Q92847). The assay is described as follows: Antagonist activity at human GHS-R1a transfected in CHO cells assessed as inhibition of ghrelin-induced intracellular calcium mobilization measured over 60 secs by fluo-4AM dye-based fluorometric method. The format is functional, cell-based. (In general: Calcium assays in cells follow changes in intracellular calcium, usually with a dye or a luminescent sensor.)

Assay [2] deals with T1, Growth hormone secretagogue receptor type 1. Briefly: Antagonist activity at human GHS-R1a transfected in mouse LTK cells after 6 hrs by CRE/luciferase reporter gene assay in presence of ghrelin and rolipram. The format is functional, cell-based. The method, boiled down: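 Mouse LTK- cells stably carrying a CMV minimal promoter–3×CRE–luciferase construct, incubated 6 h with rolipram, saturating ghrelin and varied compound concentrations. Cells were then lysed and luminescence read. IC50 fitted from the curves.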

For assay [3] the target is unchanged. The assay is described as follows: Displacement of [125I]-His9-ghrelin from human GHS-R1a transfected in pig LLC PK-1 cell membranes after 60 mins by gamma counting method. The method, boiled down:
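Competition binding on membranes from LLC PK-1 cells transfected with GHS-R1a, using 0.3 nM ¹²⁵I-His9-ghrelin against increasing compound concentrations. Ki derived from the binding curves.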
On the technique in general: In a radioligand displacement assay an active substance lowers the binding of a labelled ligand.

The target is the same in assay [4]. Briefly: Inverse agonist activity at human GHS-R1a expressed in HEK293T cells after 45 mins by HTRF-based IP3 turnover assay. The format is functional, cell-based, HEK-293T. The settings on record: for Emax: HEK-293T. Background: TR-FRET usually uses a lanthanide donor and a delayed reading to cut background.
For assay [5] the target is unchanged. Briefly: Competitive binding affinity to human SNAP-tagged GHS-R1a expressed in HEK293T cells incubated at 4 degC for 3 hrs or at room temperature for 1 hr by Tag-lite assay. Type of assay: cell-based, HEK-293T. The gist of the method:
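Tag-lite binding measured by FRET between terbium cryptate attached to SNAP-tag-fused GHS-R1a and a red fluorescent high-affinity ghrelin ligand. Ki obtained from the fluorescent binding data.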

For assay [6] the target is unchanged. The assay is described as follows: Partial agonist activity at human GHS-R1a expressed in HEK293T cells at 10^-5 M after 45 mins by HTRF-based IP3 turnover assay. The format is functional, cell-based. The settings on record: HEK-293T.
Assay [7] shares this target. Briefly: Agonist activity at human GHS-R1a expressed in HEK293T cells after 45 mins by HTRF-based IP3 turnover assay. The settings on record: for Emax: HEK-293T. Type of assay: functional, cell-based, HEK-293T.
Assay [8] has the same target. The assay is described as follows: Antagonist activity at human GHS-R1a expressed in HEK293T cells assessed as inhibition of ghrelin-induced stimulation at 10^-5 M after 45 mins by HTRF-based IP3 turnover assay. The settings on record: HEK-293T. Type of assay: functional, cell-based.

Calls of active or inactive are those of the source. The calls are words filed in the database; no cut-off is given here.

T1 sequence (Q92847 whole entry): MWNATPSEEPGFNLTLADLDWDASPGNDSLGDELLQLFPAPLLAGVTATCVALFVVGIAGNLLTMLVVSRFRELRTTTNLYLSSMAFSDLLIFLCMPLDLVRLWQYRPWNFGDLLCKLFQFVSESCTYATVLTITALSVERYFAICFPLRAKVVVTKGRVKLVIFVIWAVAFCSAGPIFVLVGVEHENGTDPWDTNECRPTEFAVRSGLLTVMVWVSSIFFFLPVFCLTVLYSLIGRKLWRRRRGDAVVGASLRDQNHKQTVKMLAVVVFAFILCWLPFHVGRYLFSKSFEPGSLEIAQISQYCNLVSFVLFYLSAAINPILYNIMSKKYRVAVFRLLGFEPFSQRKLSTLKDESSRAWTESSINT

The IC50 is the concentration that gives 50% inhibition. One may read the Ki as a dissociation constant, usually derived from enzyme kinetics or from competition with a known ligand. A low value points to a stronger hold on the target. Take `COc1ccc(Cn2c([C@@H](N)Cc3c[nH]c4ccccc34)nnc2[C@@H](Cc2c[nH]c3ccccc23)NC(=O)C(C)(C)N)cc1`: the IC50 in assay [1] and in assay [2] was more than 1000 nM each time. Moreover, the Ki in assay [3] is more than 1000 nM.
As to `COc1ccc(Cn2c([C@@H](Cc3c[nH]c4ccccc34)NC(C)=O)nnc2[C@@H](Cc2c[nH]c3ccccc23)NC(=O)C(C)(C)N)cc1`, the half-inhibitory concentration (IC50) in assay [2] amounted to 22 nM. In assay [3], the affinity corresponds to a Ki of 12 nM.
As to `COc1ccc(Cn2c([C@@H](Cc3ccccc3)NC=O)nnc2[C@@H](Cc2c[nH]c3ccccc23)NC(=O)C(C)(C)N)cc1`, the IC50 in assay [1] came to 43 nM; in assay [2], 113 nM. In addition, the inhibition constant (Ki) in assay [3] worked out at 59 nM.
On the same counts, the results for `COc1ccc(Cn2c([C@H](N)Cc3ccccc3)nnc2[C@@H](Cc2c[nH]c3ccccc23)NC(=O)C(C)(C)N)cc1` are 135 nM, 115 nM and 154 nM.
Usually EC50 stands for the concentration needed to bring the measured effect to its halfway point. Take `COc1ccc(Cn2c([C@@H](Cc3c[nH]c4ccccc34)NC(=O)[C@H](CC(C)C)NC(=O)[C@H](CC(C)C)NC(C)=O)nnc2[C@@H](Cc2c[nH]c3ccccc23)NC(=O)[C@@H](N)CCCCN)cc1`: in assay [4], the concentration giving a half-maximal response (EC50) was determined as 70 nM and the Emax was -37%. The molecule also had a Ki in assay [5] of 110 nM.
In the case of `COc1ccc(Cn2c([C@@H](Cc3ccccc3)NC=O)nnc2[C@@H](Cc2c[nH]c3ccccc23)NC(=O)c2ccccn2)cc1`, the outcome in assay [6] was Active. Also, the concentration for half-maximal inhibition (IC50) in assay [1] is 3 nM; in assay [2], 8 nM. Besides, in assay [3], the inhibition constant Ki worked out at 8 nM.
Turning to `CC(C)C[C@H](NC(=O)[C@H](CC(C)C)NC(=O)[C@@H](Cc1c[nH]c2ccccc12)NC(=O)[C@H](Cc1ccccc1)NC(=O)[C@@H](Cc1c[nH]c2ccccc12)NC(=O)[C@@H](N)CCCCN)C(N)=O`, in assay [4], a half-maximal response (EC50) required 100 nM and the Emax was -55%. For the same molecule, the affinity in assay [5] corresponds to a Ki of 255 nM.
Turning to `COc1ccc(Cn2c([C@@H](Cc3ccccc3)NC(C)=O)nnc2[C@@H](Cc2c[nH]c3ccccc23)NC(=O)[C@@H]2CNCCO2)cc1`, the outcome in assay [6] was Active. Further, the IC50 is 3 nM in assay [1] and 9 nM in assay [2]. The Ki in assay [3] came to 2 nM.
On the same counts, the results for `COc1ccc(Cn2c([C@@H](Cc3ccccc3)NC(C)=O)nnc2[C@@H](Cc2c[nH]c3ccccc23)NC(=O)c2ncccc2F)cc1` are “Active”, 2 nM, 2 nM and 4 nM.
In the case of `COc1ccc(Cn2c([C@H](Cc3c[nH]c4ccccc34)NC(=O)[C@H]3CNCCO3)nnc2[C@@H](Cc2c[nH]c3ccccc23)NC(=O)[C@@H](CC(C)C)NC(=O)[C@@H](CC(C)C)NC(C)=O)cc1` (stereo in doubt), in assay [7], a half-maximal response (EC50) required 60 nM and the Emax worked out at 75%. In assay [5], this molecule showed a Ki of 50 nM.
In the case of `COc1ccc(Cn2c([C@H](Cc3ccccc3)NC(C)=O)nnc2[C@@H](Cc2c[nH]c3ccccc23)NC(=O)C(C)(C)N)cc1`, the 50% inhibitory concentration (IC50) in assay [1] and in assay [2] was more than 1000 nM each time. Further, the Ki in assay [3] was more than 1000 nM.
Take `COc1ccc(Cn2c([C@@H](Cc3c[nH]c4ccccc34)NC=O)nnc2[C@@H](Cc2c[nH]c3ccccc23)NC(=O)C(C)(C)N)cc1`: the IC50 in assay [1] turned out to be 33 nM; in assay [2] it was 60 nM. In assay [3], this molecule displayed an inhibitory constant (Ki) of 46 nM.
In the case of `COC(=O)[C@H](CC(C)C)NC(=O)C(CC(C)C)C(=O)N[C@H](Cc1c[nH]c2ccccc12)c1nnc([C@@H](Cc2c[nH]c3ccccc23)NC(=O)[C@@H](N)CCCCN)n1Cc1ccc(OC)cc1` (stereo partly drawn), in assay [7], the midpoint of the response, the EC50, lay at 82 nM and the Emax was 82%. In assay [5], this molecule yielded an inhibition constant Ki of 220 nM.
On the same counts, the results for `COc1ccc(Cn2c([C@@H](Cc3c[nH]c4ccccc34)NC(=O)[C@H](CC(C)C)NC(=O)[C@H](CC(C)C)NC(C)=O)nnc2[C@@H](Cc2c[nH]c3ccccc23)NC(=O)C(C)(C)O)cc1` are 74 nM, 75% and 3 nM.
Regarding `COc1ccc(Cn2c([C@@H](Cc3ccccc3)NC(C)=O)nnc2[C@@H](Cc2c[nH]c3ccccc23)NC(=O)c2cc(F)cc(F)n2)cc1`, the result in assay [6] was Active. For the same molecule, the IC50 in assay [1] and in assay [2] was 4 nM in each case. This molecule also registered an inhibition constant (Ki) in assay [3] of 11 nM.
In the case of `COc1ccc(Cn2c([C@H](Cc3c[nH]c4ccccc34)NC(C)=O)nnc2[C@@H](Cc2c[nH]c3ccccc23)NC(=O)c2ccccn2)cc1`, the IC50 in assay [1] came out at 190 nM; in assay [2], 100 nM. Besides, in assay [3], the Ki was determined as 62 nM.
With `COc1ccc(Cn2c([C@@H](Cc3ccccc3)NC(C)=O)nnc2[C@@H](Cc2c[nH]c3ccccc23)NC(=O)CO)cc1`, in assay [8], the inhibition result is “Active”. In addition, the outcome in assay [6] was Active. Also, the concentration for half-maximal inhibition (IC50) in assay [1] came out at 2 nM; in assay [2], 8 nM. In addition, the Ki in assay [3] was 0.8 nM.
Consider `COc1ccc(Cn2c([C@@H](Cc3c[nH]c4ccccc34)NC(C)=O)nnc2[C@@H](Cc2c[nH]c3ccccc23)NC(=O)[C@@H](N)CCCCN)cc1`, for which, in assay [7], a half-maximal response (EC50) required 4 nM and the Emax is 89%. In addition, in assay [5], the inhibition constant (Ki) is 2.5 nM.
The like results for `COC(=O)C(CC(C)C)C(=O)N[C@H](Cc1c[nH]c2ccccc12)c1nnc([C@@H](Cc2c[nH]c3ccccc23)NC(=O)[C@@H](N)CCCCN)n1Cc1ccc(OC)cc1` (mixture of isomers) were, in that order, 20 nM, 81% and 17 nM.
On to `COc1ccc(Cn2c([C@@H](Cc3ccccc3)NC(C)=O)nnc2[C@@H](Cc2c[nH]c3ccccc23)NC(=O)c2ccccn2)cc1`, for which the outcome in assay [6] was Active.
As to `COc1ccc(Cn2c([C@@H](Cc3c[nH]c4ccccc34)NC(=O)C(CC(C)C)C(=O)N[C@@H](CC(C)C)C(N)=O)nnc2[C@@H](Cc2c[nH]c3ccccc23)NC(=O)[C@@H](N)CCCCN)cc1` (mixture of isomers), in assay [7], the EC50 is 170 nM and the Emax stood at 60%. Also, in assay [5], the Ki was 210 nM.
Consider `COc1ccc(Cn2c([C@H](N)Cc3ccccc3)nnc2[C@@H](Cc2c[nH]c3ccccc23)NC(=O)c2ccccn2)cc1`, for which the figures for the IC50 in assay [1] and in assay [2] were 4 nM and 7 nM, respectively. In addition, in assay [3], the Ki came to 18 nM.
On the same counts, the results for `COc1ccc(Cn2c([C@@H](N)Cc3ccccc3)nnc2[C@@H](Cc2c[nH]c3ccccc23)NC(=O)c2ccccn2)cc1` are 150 nM, 320 nM and 62 nM.
On the same counts, the results for `COc1ccc(Cn2c([C@H](Cc3c[nH]c4ccccc34)NC=O)nnc2[C@@H](Cc2c[nH]c3ccccc23)NC(=O)c2ccccn2)cc1` are 1200 nM, 410 nM and 154 nM.
For `COc1ccc(Cn2c([C@@H](Cc3ccccc3)NC(C)=O)nnc2[C@@H](Cc2c[nH]c3ccccc23)NC(=O)C(C)(C)N)cc1`, the results for the IC50 in assay [1] and in assay [2] were 90 nM and 70 nM, respectively. In assay [3], this molecule showed an inhibitory constant (Ki) of 46 nM.
Regarding `COc1ccc(Cn2c([C@@H](Cc3ccccc3)NC(C)=O)nnc2[C@@H](Cc2c[nH]c3ccccc23)NC(=O)C2=CCCCO2)cc1`, the outcome in assay [6] was Active. Further, the figures for the half-inhibitory concentration (IC50) in assay [1] and in assay [2] were 4 nM and 3 nM, respectively. This molecule had an inhibition constant Ki in assay [3] of 9 nM.
In the case of `COc1ccc(Cn2c([C@@H](Cc3c[nH]c4ccccc34)NC=O)nnc2[C@@H](Cc2c[nH]c3ccccc23)NC(=O)[C@@H](N)CCCCN)cc1`, in assay [7], a half-maximal effect (EC50) was put at 10 nM and the Emax stood at 89%. This molecule also displayed an inhibitory constant (Ki) in assay [5] of 8 nM.
The like results for `COc1ccc(Cn2c(C(Cc3c[nH]c4ccccc34)NC(=O)C3CCNCC3)nnc2[C@@H](Cc2c[nH]c3ccccc23)NC(=O)C(CC(C)C)NC(=O)C(CC(C)C)NC(C)=O)cc1` (single isomer, unassigned) were, in that order, 4.4 nM, 108% and 2 nM.
For `COc1ccc(Cn2c([C@H](N)Cc3c[nH]c4ccccc34)nnc2[C@@H](Cc2c[nH]c3ccccc23)NC(=O)C(C)(C)N)cc1`, the 50% inhibitory concentration (IC50) in assay [1] was found to be 90 nM; in assay [2], 130 nM. The Ki in assay [3] is 131 nM.
`COc1ccc(Cn2c([C@@H](Cc3c[nH]c4ccccc34)NC(=O)[C@H](CC(C)C)NC(=O)[C@H](CC(C)C)NC(C)=O)nnc2[C@@H](Cc2c[nH]c3ccccc23)NC(=O)C(C)(C)N)cc1`: in assay [7], the half-maximal effective concentration (EC50) stood at 0.8 nM and the Emax is 80%. Moreover, the Ki in assay [5] stood at 30 nM.
Take `COc1ccc(Cn2c([C@H](Cc3c[nH]c4ccccc34)NC(C)=O)nnc2[C@@H](Cc2c[nH]c3ccccc23)NC(=O)C(C)(C)N)cc1`: the IC50 in assay [1] and in assay [2] was more than 1000 nM each time. The Ki in assay [3] is more than 1000 nM.
As to `COc1ccc(Cn2c([C@@H](N)Cc3ccccc3)nnc2[C@@H](Cc2c[nH]c3ccccc23)NC(=O)C(C)(C)N)cc1`, the IC50 in assay [1] and in assay [2] was more than 1000 nM throughout. In assay [3], the Ki was more than 1000 nM.
On to `COc1ccc(Cn2c([C@@H](Cc3c[nH]c4ccccc34)NC(C)=O)nnc2[C@@H](Cc2c[nH]c3ccccc23)NC(=O)c2ccccn2)cc1`, for which the results for the IC50 in assay [1] and in assay [2] were 3 nM and 2 nM, respectively. This molecule also yielded a Ki in assay [3] of 9 nM.
